Measurements published in ChEMBL document CHEMBL3593206, “SAR Studies of Exosite-Binding Substrate-Selective Inhibitors of A Disintegrin And Metalloprotease 17 (ADAM17) and Application as Selective in Vitro Probes” (J Med Chem, 2015).
The source made the active and inactive calls. The calls are words filed in the database; no cut-off is given here.

What was measured:
[1] = target: T1, Disintegrin and metalloproteinase domain-containing protein 17 (Homo sapiens, UniProt P78536); experiment: Inhibition of ADAM17 in human SW480 cells assessed as inhibition of PMA-stimulated wild type PTK7 shedding at 25 to 100 uM after 16 hrs by Western blot analysis; assay type: cell-based
T1 sequence (P78536 whole entry, the tested form may be a part): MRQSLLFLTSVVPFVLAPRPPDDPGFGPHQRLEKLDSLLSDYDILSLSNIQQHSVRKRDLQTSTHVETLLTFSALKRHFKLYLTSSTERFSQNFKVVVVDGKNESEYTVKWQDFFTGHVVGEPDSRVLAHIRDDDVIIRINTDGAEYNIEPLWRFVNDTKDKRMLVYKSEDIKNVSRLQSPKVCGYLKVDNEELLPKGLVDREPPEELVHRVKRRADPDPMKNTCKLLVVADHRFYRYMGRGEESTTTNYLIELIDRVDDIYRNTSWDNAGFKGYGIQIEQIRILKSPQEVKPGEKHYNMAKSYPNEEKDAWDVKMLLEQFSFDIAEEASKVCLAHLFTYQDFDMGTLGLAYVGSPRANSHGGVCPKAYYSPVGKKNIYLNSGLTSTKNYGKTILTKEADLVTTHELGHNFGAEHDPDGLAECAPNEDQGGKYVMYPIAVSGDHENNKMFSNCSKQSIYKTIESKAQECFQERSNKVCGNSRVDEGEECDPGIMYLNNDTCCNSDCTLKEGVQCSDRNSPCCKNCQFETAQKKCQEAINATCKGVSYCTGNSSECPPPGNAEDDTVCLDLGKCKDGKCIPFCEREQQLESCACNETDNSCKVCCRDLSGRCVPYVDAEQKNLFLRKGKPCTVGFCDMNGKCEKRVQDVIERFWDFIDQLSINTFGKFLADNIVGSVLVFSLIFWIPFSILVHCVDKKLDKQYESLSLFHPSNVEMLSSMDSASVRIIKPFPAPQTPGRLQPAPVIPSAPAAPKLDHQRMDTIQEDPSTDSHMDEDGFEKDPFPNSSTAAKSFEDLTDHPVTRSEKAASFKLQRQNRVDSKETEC
Outline: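 PTK7 shedding tested at 25, 50 and 100 μM in PMA-stimulated cells. HT1080 fibrosarcoma cells carried the L622D PTK7 mutant uncleavable by MT1-MMP; SW480 colorectal cells expressed wild-type PTK7 endogenously. Soluble PTK7 was detected.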

A549 [2] = experiment: Cytotoxicity against human A549 cells assessed as inhibition of cell viability up to 33 uM after 72 hrs by CellTiter-Glo assay; assay type: cell-based; details: a549, 72 h
[3] = target: T2, 72 kDa type IV collagenase (Homo sapiens, UniProt P08253); experiment: Inhibition of MMP2 (unknown origin) using Mca-KLPGL-Dnp-AR as substrate at 100 uM preincubated for 30 mins followed by substrate addition measured after 1 hr by fluorescence assay relative to control
Outline: (§1)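 Inhibitor as 10-point 1:3 dilutions from 300 μM, 30 min at RT. Substrate added from a 30 μM 3× solution. Single fluorescence read (ex 324/em 393 nm) after 1 h at RT.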
Target sequence in this assay (P08253 110-660 limits assumed): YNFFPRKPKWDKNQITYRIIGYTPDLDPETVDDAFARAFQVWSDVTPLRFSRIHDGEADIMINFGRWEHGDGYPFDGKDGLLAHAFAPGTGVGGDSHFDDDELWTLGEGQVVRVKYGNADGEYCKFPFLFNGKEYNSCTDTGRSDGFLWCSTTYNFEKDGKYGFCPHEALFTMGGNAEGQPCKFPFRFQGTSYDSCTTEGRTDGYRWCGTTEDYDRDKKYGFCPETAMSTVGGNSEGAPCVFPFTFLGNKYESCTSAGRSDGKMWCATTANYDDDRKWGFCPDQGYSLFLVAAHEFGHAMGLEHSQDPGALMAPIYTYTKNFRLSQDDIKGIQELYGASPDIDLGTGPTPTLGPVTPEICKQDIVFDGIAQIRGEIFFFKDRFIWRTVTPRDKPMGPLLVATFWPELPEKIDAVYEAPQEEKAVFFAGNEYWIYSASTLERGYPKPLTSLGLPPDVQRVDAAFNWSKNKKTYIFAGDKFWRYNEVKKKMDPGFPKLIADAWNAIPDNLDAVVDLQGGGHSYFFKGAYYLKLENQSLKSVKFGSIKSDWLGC

[4] = target: T3, Matrix metalloproteinase-9 (Homo sapiens, UniProt P14780); experiment: Inhibition of MMP9 (unknown origin) using Mca-KLPGL-Dnp-AR as substrate at 100 uM preincubated for 30 mins followed by substrate addition measured after 1 hr by fluorescence assay relative to control; outline: as §1
T3 sequence (P14780 whole entry): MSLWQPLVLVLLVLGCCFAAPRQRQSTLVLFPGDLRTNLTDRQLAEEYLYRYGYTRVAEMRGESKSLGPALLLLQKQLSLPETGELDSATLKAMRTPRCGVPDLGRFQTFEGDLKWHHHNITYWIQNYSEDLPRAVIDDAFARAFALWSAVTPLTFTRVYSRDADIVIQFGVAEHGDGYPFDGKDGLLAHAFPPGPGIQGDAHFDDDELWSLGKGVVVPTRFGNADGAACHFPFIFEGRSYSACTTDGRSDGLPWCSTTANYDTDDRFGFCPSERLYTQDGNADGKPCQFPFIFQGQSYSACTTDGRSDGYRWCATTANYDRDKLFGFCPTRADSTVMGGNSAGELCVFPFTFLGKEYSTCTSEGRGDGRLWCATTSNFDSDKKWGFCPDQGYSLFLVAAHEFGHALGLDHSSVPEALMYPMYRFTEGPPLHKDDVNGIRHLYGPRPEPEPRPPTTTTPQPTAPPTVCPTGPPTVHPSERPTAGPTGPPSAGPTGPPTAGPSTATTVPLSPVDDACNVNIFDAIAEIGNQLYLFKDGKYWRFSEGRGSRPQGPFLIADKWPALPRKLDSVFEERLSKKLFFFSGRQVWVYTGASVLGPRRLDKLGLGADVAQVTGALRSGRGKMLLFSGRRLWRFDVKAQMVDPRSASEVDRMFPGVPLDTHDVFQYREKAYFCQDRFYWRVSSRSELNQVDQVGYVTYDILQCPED

[5] = target: T3, Matrix metalloproteinase-9; experiment: Inhibition of MMP9 (unknown origin) using Mca-KLPGL-Dnp-AR as substrate preincubated for 30 mins followed by substrate addition measured after 1 hr by fluorescence assay; outline: as §1
ADAM17 (Homo sapiens) [6] = experiment: Inhibition of ADAM17 in human SW480 cells assessed as inhibition of PMA-stimulated wild type PTK7 shedding at 25 to 100 uM after 16 hrs by Western blot analysis
[7] = target: T4, Disintegrin and metalloproteinase domain-containing protein 10 (Homo sapiens) (UniProt O14672); experiment: Inhibition of ADAM10 (unknown origin) at 100 uM preincubated for 30 mins followed by substrate addition measured every 30 mins for 2 hrs by fluorescence assay relative to control
T4 sequence (whole entry): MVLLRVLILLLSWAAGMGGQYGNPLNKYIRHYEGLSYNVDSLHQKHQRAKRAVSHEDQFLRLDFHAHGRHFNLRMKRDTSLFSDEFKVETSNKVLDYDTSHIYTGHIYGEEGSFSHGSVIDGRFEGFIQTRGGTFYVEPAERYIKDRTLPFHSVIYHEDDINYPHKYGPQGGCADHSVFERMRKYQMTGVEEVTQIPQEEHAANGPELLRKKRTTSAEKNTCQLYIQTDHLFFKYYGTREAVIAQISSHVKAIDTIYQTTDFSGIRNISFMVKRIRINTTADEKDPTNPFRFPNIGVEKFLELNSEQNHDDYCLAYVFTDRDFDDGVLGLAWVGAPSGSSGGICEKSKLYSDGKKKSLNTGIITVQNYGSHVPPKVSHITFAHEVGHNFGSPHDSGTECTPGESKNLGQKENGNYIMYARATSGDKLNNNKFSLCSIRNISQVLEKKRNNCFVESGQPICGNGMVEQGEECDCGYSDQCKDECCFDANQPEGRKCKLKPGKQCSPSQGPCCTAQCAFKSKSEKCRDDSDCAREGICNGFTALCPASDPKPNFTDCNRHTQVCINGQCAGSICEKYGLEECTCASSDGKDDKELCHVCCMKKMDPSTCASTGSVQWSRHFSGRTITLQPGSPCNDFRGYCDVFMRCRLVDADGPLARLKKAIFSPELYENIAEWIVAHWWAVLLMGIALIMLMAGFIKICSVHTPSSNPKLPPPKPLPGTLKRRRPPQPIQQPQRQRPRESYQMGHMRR
Outline: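 Enzyme at 30 nM (3× solution) in 10 mM Hepes, 0.001% Brij-35, pH 7.5. Inhibitor series of 10 points, 1:3, from 300 μM, preincubated 30 min at RT. Glycosylated substrate added from a 30 μM 3× solution. Fluorescence (ex 360/em 460 nm) read every 30 min for 2 h. Inhibition taken from hydrolysis rates against substrate-only and substrate-plus-enzyme wells.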

[8] = target: T2, 72 kDa type IV collagenase; experiment: Inhibition of MMP2 (unknown origin) using Mca-KLPGL-Dnp-AR as substrate preincubated for 30 mins followed by substrate addition measured after 1 hr by fluorescence assay; outline: as §1
Target sequence in this assay (P08253 whole entry): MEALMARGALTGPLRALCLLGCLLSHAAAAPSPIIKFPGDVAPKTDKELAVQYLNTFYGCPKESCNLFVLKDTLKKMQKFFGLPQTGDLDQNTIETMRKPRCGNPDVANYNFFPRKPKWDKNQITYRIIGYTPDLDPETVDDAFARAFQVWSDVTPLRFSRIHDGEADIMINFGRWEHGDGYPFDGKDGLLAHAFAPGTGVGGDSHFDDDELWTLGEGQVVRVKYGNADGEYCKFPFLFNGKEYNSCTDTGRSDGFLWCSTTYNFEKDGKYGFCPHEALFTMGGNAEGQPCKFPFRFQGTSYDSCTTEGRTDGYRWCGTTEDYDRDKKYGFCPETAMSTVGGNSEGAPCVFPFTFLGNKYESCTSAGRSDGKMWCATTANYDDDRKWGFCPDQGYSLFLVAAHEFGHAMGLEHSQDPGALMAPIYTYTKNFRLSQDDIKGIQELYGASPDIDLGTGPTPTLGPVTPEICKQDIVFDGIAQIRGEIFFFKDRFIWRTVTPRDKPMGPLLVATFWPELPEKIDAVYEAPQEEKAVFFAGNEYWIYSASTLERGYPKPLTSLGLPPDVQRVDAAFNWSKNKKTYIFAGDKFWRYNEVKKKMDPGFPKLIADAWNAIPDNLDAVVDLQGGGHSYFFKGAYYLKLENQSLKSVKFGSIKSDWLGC

[9] = target: T1, Disintegrin and metalloproteinase domain-containing protein 17; experiment: Inhibition of ADAM17 in human EAhy926 cells assessed as inhibition of neprilysin shedding at 15 uM relative to control; assay type: cell-based
HepG2 = experiment: Cytotoxicity against human HepG2 cells assessed as inhibition of cell viability up to 33 uM after 72 hrs by CellTiter-Glo assay; assay type: cell-based; details: hepg2, 72 h
MDA-MB-231 = experiment: Cytotoxicity against human MDA-MB-231 cells assessed as inhibition of cell viability up to 33 uM after 72 hrs by CellTiter-Glo assay; assay type: cell-based; details: mda-mb-231, 72 h
[10] = target: T1, Disintegrin and metalloproteinase domain-containing protein 17; experiment: Inhibition of ADAM17 in human HT1080 cells assessed as inhibition of cell invasion after 5 to 24 hrs by Transwell assay; assay type: cell-based; details: HT-1080
A549 [11] = experiment: Potentiation of etoposide-mediated inhibition of human A549 cell viability at 40 uM incubated for 1 hr followed by etoposide addition measured after 72 hrs by CellTiter-Glo assay; assay type: functional, cell-based
Outline: (§2)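 A549 cells (1250 per well) in serum-free F12 were pretreated 1 h at 37 °C with 40 μM final test compound. Gefitinib, etoposide or doxorubicin was then added as 10-point 1:3 dilutions from 300 μM. After 72 h, viability was read by CellTiter-Glo luminescence and scaled between 100 μM gefitinib (0%) and 1% DMSO (100%).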

A549 [12] = experiment: Potentiation of doxorubicin-mediated inhibition of human A549 cell viability at 40 uM incubated for 1 hr followed by doxorubicin addition measured after 72 hrs by CellTiter-Glo assay; assay type: functional, cell-based; outline: as §2
ADAM17 (Homo sapiens) [13] = experiment: Inhibition of ADAM17 in HCC1806 cells assessed as inhibition of DDR1 shedding by immunoblot analysis
[14] = target: T1, Disintegrin and metalloproteinase domain-containing protein 17; experiment: Inhibition of ADAM17 in human THP1 cells assessed as inhibition of LPS-stimulated TNFalpha cleavage after 1 hr by AlphaScreen assay; assay type: cell-based, THP-1
Outline: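 THP-1 cells grown in RPMI 1640 with 10% FBS and 0.05 mM 2-mercaptoethanol; 3000 cells per well. Compound given in 3% DMSO for 1 h, then LPS added (1 μg/mL final) and cells incubated overnight at 37 °C. TNFα detected by AlphaScreen using anti-TNFα acceptor beads and streptavidin donor beads, each step 1 h in the dark at RT.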

[15] = target: T1, Disintegrin and metalloproteinase domain-containing protein 17; experiment: Inhibition of ADAM17 in HTSMC assessed as inhibition of DDR1 shedding at 10 to 40 uM by immunoblot analysis relative to control
ADAM17 (Homo sapiens) [16] = experiment: Inhibition of ADAM17 in HCC1806 cells assessed as inhibition of DDR1 shedding at 10 to 40 uM by immunoblot analysis relative to control

inhibition [1] [%] | inhibition [3] [%] | inhibition [4] [%] | IC50 [5] [µM] | inhibition (ADAM17 (Homo sapiens) [6]) [%] | inhibition [7] [%] | IC50 [8] [µM] | inhibition [9] [%] | inhibition [10] | inhibition (ADAM17 (Homo sapiens) [13]) | IC50 [14] [µM] | inhibition [15] [%] | inhibition (ADAM17 (Homo sapiens) [16]) [%] | SMILES | Activity (A549 [2]) | Activity (HepG2) | Activity (MDA-MB-231) | Activity (A549 [11]) | Activity (A549 [12])
0 | 0 | 0 | > 100 | 0 | 0 | > 100 | – | – | – | – | – | – | CCCC[C@H]1CN([C@@H](Cc2ccc(O)cc2)CN2CCC[C@H]2CN2C(=O)C(=O)NC[C@H]2Cc2ccc3ccccc3c2)C(=O)C(=O)N1CCC12CC3CC(CC(C3)C1)C2 | Non-toxic | – | – | – | –
0 | 0 | 13 | > 100 | 0 | 0 | > 100 | 62 | – | – | – | – | – | O=C1NC[C@H](Cc2ccccc2)N(C[C@@H]2CCCN2C[C@@H](CC2CCCCC2)N2C[C@H](Cc3ccc(O)cc3)N(CCc3ccccc3)C(=O)C2=O)C1=O | Non-toxic | Non-toxic | Non-toxic | – | –
0 | – | – | – | 0 | 0 | – | – | Dose-dependent effect | Dose-dependent effect | 100 | 59 | 59 | O=C1NC[C@@H](Cc2ccc(O)cc2)N(C[C@@H]2CCCN2C[C@@H](Cc2ccc3ccccc3c2)N2CC(Cc3ccc(O)cc3)N(CCC34CC5CC(CC(C5)C3)C4)C(=O)C2=O)C1=O (single isomer, unassigned) | Non-toxic | Non-toxic | Non-toxic | inactive | inactive
